# Screens as filed in PubChem BioAssay.
# In the library only some 2.6% were active in any assay of this set; here they are far more common.
# GRK2 aptamer HTS – inhibitors of human GRK2 displacing RNA aptamer; P25098; inhibition of aptamer binding, % at 10 µM; bead flow cytometry, FAM-aptamer displacement from GRK2; 330,000 tested, 0.59% active;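 active means inhibition of aptamer binding above 40%, roughly 3 SD of noise, on plates passing a quality check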;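 further: median bead fluorescence of bound FAM aptamer so fluorescent compounds give negative values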
# Rin1-Abl PPI inh – human Rin1-Abl interaction inhibition. P00519+Q13671. TR-FRET Rin1/Abl binding, biochemical. inhibition, % at 7.35 µM. 360,000 tested, 0.4% active; in the data active means inhibition above about 5%, passing the limit was not always enough
# T cell HTS – T cell immune modulators affecting CD8 T cell-vesicle binding. 330,000 tested, 0.068% active. AID 2052. 2C CD8+ T cell-vesicle binding, flow cytometry; active compounds read low. response (vesicle binding), % at 7 µM;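 active means response, share of CD8 T cells binding vesicles, and their 90th percentile fluorescence all below set limits, cut at about 80% in these data, passing the limit was not always enough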;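 further: values below 100% mean blocked vesicle binding to the CD8+ T cells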
#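 Assay system – 2C mouse CD8+ T cells · Also added – QL9-loaded Drosophila micro-vesicles · Timing – Cell–vesicle co-incubation 1.5 h at 37 °C, staining 20 min on ice · Signal – flow cytometry of vesicle-bound cells · Measure – percent CD8+ FL2 mean versus row control · Controls – Peptide-free naked vesicles (low) and QL9 vesicles with 0.7% DMSO vehicle (high)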
# Rce1 inhib – blocks yeast Ras-converting enzyme; 290,000 tested, 0.27% active; AID 2563; Q03530; calls only; yeast membranes, quenched prenylated peptide cleavage fluorescence;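 active means fall in fluorescence gain of 50% or more versus controls, with final raw signal at or below 3038400; inconclusive means same 50% fall but final raw signal above 3038400; inactive means fall in fluorescence gain under 50%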;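 further: plate controls were neutral control wells for no effect and wells lacking membranes for full effect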
# Target sequence (Q03530 whole entry, looked up): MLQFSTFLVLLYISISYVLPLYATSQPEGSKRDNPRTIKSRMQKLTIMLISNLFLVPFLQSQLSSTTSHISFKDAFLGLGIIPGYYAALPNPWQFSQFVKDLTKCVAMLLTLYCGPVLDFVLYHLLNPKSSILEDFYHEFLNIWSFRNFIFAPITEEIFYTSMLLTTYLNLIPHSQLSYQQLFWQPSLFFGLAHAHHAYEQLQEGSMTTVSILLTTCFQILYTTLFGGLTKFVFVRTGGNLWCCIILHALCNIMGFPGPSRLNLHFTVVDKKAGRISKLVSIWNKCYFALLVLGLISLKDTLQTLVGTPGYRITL
# SKN-1 inh – inhibitors of C. elegans SKN-1; 360,000 tested, 0.49% active; C. elegans VP596 Pgst-4::GFP/RFP ratio, acrylamide-induced, 24 h; AID 624304; inhibition, % at 21.8 µM;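 active means interference check ratio from 0.5 to 1.5 plus GFP to RFP signal ratio inhibition reaching or exceeding a fixed threshold, cut at about 30% in these data, passing the limit was not always enough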
# Myeloid diff MLP – myeloid differentiation induction | ER-HoxA9 myeloid progenitors, lysozyme-GFP differentiation, flow cytometry | calls only at 10 µM | 360,000 tested, 1% active;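 active means normalized GFP-positive differentiation at or above the plate's own cutoff, the solvent-only control mean plus 3 SD; inconclusive means no clear call, values can overlap the other calls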;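 further: cells exposed to compound for four days before flow analysis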
# Active calls of the source: *; i = inactive; ? = inconclusive; . = not tested or not shown; + = active, no number.
SMILES,GRK2 aptamer HTS,Rin1-Abl PPI inh,T cell HTS,Rce1 inhib,SKN-1 inh,Myeloid diff MLP
Cc1onc(-c2c(Cl)cccc2Cl)c1C(=O)Nc1ccc2c(c1)OCCO2,2,0,324,.,-24,i
Cc1ccc(NC(=O)COc2ccc(Br)cc2CO)cc1S(=O)(=O)N1CCOCC1,1,1,321,.,41*,i
COc1ccc(-c2c(C#Cc3ccsc3)c3cc(-c4ccc5[nH]ccc5c4)ccc3n2C)cc1,1,-3,829,.,-1,+
O=C(Nc1cc(S(=O)(=O)N2CCCCC2)ccc1Cl)c1ccccc1NS(=O)(=O)c1ccc(F)cc1,1,-2,362,+,-4,i
CN(C(=S)NC(=O)C12CC3CC(CC(C3)C1)C2)c1ccc(O)cc1,59*,-2,256,.,-13,i
CCCN1C2CCCC1CC(NC(=O)c1ccc(F)cc1)C2 (centres undefined),0,3,436,i,56*,i
CNC(=O)OCc1nc(SSC(C)(C)C)n(C)c1COC(=O)NC,.,0,.,.,-4,?
CCOc1ccc(-c2noc(CCCC(=O)NC3CCCC3)n2)cc1OC,0,1,234,i,6,i
CCCCc1ccc(NC(=O)c2ccc(NS(C)(=O)=O)cc2)cc1,0,3,197,i,6,+
O=C(O)COCC(=O)N1CCCN(c2ccc(C(F)(F)F)cn2)CC1,0,2,217,i,-4,+
COc1ccccc1NC(=O)c1ccc(-c2ccc(Br)cc2)o1,1,-14,367,i,-5,+
O=C(N/N=C\c1cc([N+](=O)[O-])ccc1N1CCCC1)c1ccccn1,0,-2,277,i,14,i
COc1ccc(C)cc1NC(=O)c1nnn(Cc2cccc(C(F)(F)F)c2)c1N,0,1,219,i,-1,+
CCN(CC(=O)Nc1ccccc1C(F)(F)F)C(=O)c1ccc2c(=O)n3c(nc2c1)CCC3,0,2,199,.,9,+
COc1cccc(C(=O)NCC(c2cccs2)N2CCc3ccccc32)c1 (centres undefined),4,1,213,i,-11,i
O=C(NCC(c1cccs1)N1CCc2ccccc21)c1ccccc1 (centres undefined),0,0,244,i,8,+
Cc1cn([C@H]2C[C@H](O)[C@@H](/C=C/C(=O)NCc3ccco3)O2)c(=O)[nH]c1=O,.,3,.,.,9,+
CCCc1c(NC(=O)Nc2ccc(F)cc2)cnn1-c1ccc(Cl)cc1,1,-1,414,i,-5,+
CCN1C(=O)C(=CC=CN(C)c2ccccc2)SC1=S,.,1,.,.,25,+
COc1ccc2c(/C=C/c3cc[n+](C)cc3)c[nH]c2c1,0,-19,515,i,9,+
CN(CC(=O)Nc1cccc(F)c1)C(=O)CC1CC2CCC1C2 (centres undefined),0,0,439,i,36*,i
CC1CC1C(=O)N(C)CC(=O)Nc1ccccc1Br (centres undefined),0,5,276,.,9,i
CCOC(=O)C1CCCN(CCC(=O)Nc2ccccc2)C1 (centres undefined),0,1,307,i,5,i
O=[N+]([O-])c1cc(S(=O)(=O)N2CCCC2)ccc1NN=C1CCCCC1,1,-2,233,+,8,i
Cn1sccc1=O,0,0,452,.,6,?
SMILES,GRK2 aptamer HTS,Rin1-Abl PPI inh,T cell HTS,Rce1 inhib,SKN-1 inh,Myeloid diff MLP
c1ccc(-c2nc(-c3cccnc3)cs2)cc1,0,-2,183,i,22,i
O=[N+]([O-])c1cccc(-c2cc3cccc[n+]3cc2-c2cccc([N+](=O)[O-])c2)c1,0,0,215,i,4,i
COc1ccc(-c2noc(N3CCC(C(=O)Nc4ccccc4Cl)CC3)n2)cc1,0,1,639,i,-5,i
COc1cc(/C=N/NC(=O)Cn2cnc3c2c(=O)n(C)c(=O)n3C)ccc1O,0,-1,207,i,-2,i
Nc1ccc(C=C2C=Cc3ccccc32)cc1,.,-4,.,.,52*,i
Cc1ccc(NC(=O)CN(C)S(=O)(=O)c2cnc[nH]2)c(C)c1,0,3,294,i,-14,i
Cc1ccc(CSc2nnc(-c3ccco3)o2)cc1,2,1,279,i,82*,i
COc1ccc(Nc2ncnc3sc(C)cc23)c(OC)c1,1,-3,244,i,20,i
O=C(CCCN1C(=O)c2cccc3cccc(c23)C1=O)Nc1nccs1,0,-4,124,i,-4,i
O=C1/C(=C/c2ccc(O)c(O)c2)SC(=S)N1Nc1ccccc1,.,5,.,i,21,+
Nc1ccc(N=Nc2ccccc2)cc1[N+](=O)[O-],.,-3,.,.,57*,i
O=C(NC1CCCC1)C1c2ccccc2OCC(=O)N1Cc1cccnc1 (centres undefined),.,.,.,.,-7,i
Cc1ccc(NCC(=O)Nc2cccc(F)c2)cc1S(=O)(=O)N1CCCCCC1,0,1,i,i,11,i
CCC(C)[C@H](NC(=O)N1CCCCC1)C(=O)OC (some centres undefined),3,0,468,i,-4,i
COc1ccc(-n2nc(C(=O)NCC(=O)NCCCN3CC(C)CC(C)C3)c3ccccc3c2=O)cc1 (centres undefined),0,1,277,i,-6,i
CCOc1ccccc1NC(=O)C(CC(C)C)NC(=O)C1CCC(C)CC1 (centres undefined),0,2,262,i,41*,i
CCC(=O)c1ccc(-c2ccccc2)cc1,0,-1,384,i,1,i
O=C(O)CN1C(=O)C2C3CCC(C3)C2C1=O (centres undefined),.,0,.,.,-1,i
N#CCCN/N=C(/Cc1nc2ccccc2[nH]1)c1cccc(Cl)c1,0,1,173,.,1,+
COc1ccc(C(=O)CC(Nc2ccc([N+](=O)[O-])cc2)c2ccc(Cl)cc2)cc1 (centres undefined),1,0,220,i,11,+
O=C(CCc1nnc2ccc(NCc3ccco3)nn12)N1CCN(c2ccccc2)CC1,2,1,222,i,5,?
Cc1c(Cc2ccccc2)c(=O)oc2cc(OCC(=O)NCC(O)c3ccccc3)ccc12 (centres undefined),0,-3,435,i,0,i
O=c1nc2n(c3cccc(Cl)c13)CCCCC2,0,1,430,i,-3,i
Cc1sc(NC(=O)c2ccco2)c(C(c2cccnc2)N2CCN(c3ccc(F)cc3)CC2)c1C (centres undefined),3,-2,582,i,-6,+
